ChEMBL document CHEMBL4406804, “Discovery of a Potent Steroidal Glucocorticoid Receptor Antagonist with Enhanced Selectivity against the Progesterone and Androgen Receptors (OP-3633)” (J Med Chem, 2019)
pIC50: −log10 of the molar value.

Columns and labels:
[1] = molecular target: T1, Androgen receptor (Homo sapiens, UniProt P10275); assay: Antagonist activity at human androgen receptor in human LNCAP cells harboring firefly luciferase gene after 20 hrs by One-Glo luciferase reporter gene assay; format: cell-based
T1 sequence (P10275 whole entry): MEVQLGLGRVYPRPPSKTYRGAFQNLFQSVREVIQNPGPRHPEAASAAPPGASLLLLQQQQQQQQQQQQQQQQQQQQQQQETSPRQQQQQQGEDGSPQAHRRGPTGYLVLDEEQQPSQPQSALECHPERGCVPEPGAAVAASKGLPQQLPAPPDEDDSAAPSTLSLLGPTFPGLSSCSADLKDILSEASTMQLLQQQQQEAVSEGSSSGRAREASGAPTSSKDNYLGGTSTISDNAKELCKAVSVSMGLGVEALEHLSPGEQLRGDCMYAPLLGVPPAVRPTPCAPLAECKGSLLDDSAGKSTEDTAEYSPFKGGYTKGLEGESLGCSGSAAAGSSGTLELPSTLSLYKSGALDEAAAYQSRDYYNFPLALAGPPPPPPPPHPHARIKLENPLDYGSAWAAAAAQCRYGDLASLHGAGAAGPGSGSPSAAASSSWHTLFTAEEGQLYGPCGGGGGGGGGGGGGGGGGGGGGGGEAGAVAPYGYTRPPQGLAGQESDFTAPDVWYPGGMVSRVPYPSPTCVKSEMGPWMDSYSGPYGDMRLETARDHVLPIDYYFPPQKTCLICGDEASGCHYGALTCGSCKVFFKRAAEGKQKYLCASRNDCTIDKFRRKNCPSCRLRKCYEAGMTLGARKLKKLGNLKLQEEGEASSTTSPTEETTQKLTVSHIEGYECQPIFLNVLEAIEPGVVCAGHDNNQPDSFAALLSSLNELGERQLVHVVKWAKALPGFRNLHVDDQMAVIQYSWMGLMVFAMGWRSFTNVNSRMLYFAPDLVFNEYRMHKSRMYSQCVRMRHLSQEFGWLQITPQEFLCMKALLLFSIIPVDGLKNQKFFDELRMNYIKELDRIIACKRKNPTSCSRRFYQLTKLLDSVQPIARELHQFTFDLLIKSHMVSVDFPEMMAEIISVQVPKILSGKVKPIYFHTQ
How it was run: (§1)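 Cell-based luciferase reporter assays for GR, AR and PR, run in agonist and antagonist modes. Potency and Emax are averages of at least two determinations, reported with SD.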

[2] = molecular target: T1, Androgen receptor; assay: Agonist activity at human androgen receptor in human LNCAP cells harboring firefly luciferase gene after 20 hrs by One-Glo luciferase reporter gene assay relative to mifepristone; format: cell-based; how it was run: as §1
[3] = molecular target: CYP3A4 (Homo sapiens, UniProt P08684); assay: Inhibition of CYP3A4 (unknown origin) at 10 uM using midazolam as substrate relative to control; format: ADME; conditions: probe midazolam
Sequence of CYP3A4 (P08684 whole entry): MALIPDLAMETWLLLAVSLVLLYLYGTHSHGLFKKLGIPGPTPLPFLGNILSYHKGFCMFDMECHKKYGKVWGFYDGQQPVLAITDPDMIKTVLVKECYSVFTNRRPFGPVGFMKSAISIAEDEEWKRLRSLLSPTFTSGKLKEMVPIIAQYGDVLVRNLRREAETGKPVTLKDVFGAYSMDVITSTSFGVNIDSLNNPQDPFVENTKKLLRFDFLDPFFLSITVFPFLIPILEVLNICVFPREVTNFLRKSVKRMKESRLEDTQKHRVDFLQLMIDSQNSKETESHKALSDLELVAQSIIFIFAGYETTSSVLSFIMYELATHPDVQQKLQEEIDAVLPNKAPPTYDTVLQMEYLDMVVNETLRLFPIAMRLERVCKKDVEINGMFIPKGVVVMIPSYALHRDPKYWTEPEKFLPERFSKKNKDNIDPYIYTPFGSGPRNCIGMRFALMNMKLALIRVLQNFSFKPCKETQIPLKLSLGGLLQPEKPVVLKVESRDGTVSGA

[4] = molecular target: T2, CYP2C8 (Homo sapiens, UniProt P10632); assay: Inhibition of CYP2C8 (unknown origin) at 10 uM using paclitaxel as substrate relative to control; format: ADME; conditions: probe paclitaxel
T2 sequence (P10632 whole entry): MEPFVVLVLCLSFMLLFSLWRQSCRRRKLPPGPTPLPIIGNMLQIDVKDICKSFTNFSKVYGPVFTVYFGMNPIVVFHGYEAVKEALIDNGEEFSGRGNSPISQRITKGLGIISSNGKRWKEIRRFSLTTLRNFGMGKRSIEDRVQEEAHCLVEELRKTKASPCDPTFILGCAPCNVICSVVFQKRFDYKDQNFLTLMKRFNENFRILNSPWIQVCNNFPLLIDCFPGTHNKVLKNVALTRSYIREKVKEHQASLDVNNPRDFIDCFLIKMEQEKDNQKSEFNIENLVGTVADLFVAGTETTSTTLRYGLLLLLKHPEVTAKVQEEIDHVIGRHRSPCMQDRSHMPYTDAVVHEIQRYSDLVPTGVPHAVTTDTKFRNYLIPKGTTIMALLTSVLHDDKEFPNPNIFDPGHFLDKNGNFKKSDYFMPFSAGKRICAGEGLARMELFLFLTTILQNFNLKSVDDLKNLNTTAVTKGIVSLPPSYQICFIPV

[5] = molecular target: Cytochrome P450 3A4 (Homo sapiens, UniProt P08684); assay: Inhibition of CYP3A4 (unknown origin) using midazolam as substrate; format: ADME
Sequence of Cytochrome P450 3A4 (P08684 whole entry): as the sequence (P08684 whole entry) above

[6] = Half-life in rat at 0.5 mg/kg, iv; format: ADME, organism-based; conditions: in vivo
How it was run: (§2)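 Rat PK study. The iv dose of 0.5 mg/kg was given in 10% DMSO, 70% PEG 400 and 20% water. The oral dose of 5 mg/kg was given in 5% DMSO / 95% of 0.2% Tween 80 in 0.25% CMC, adjusted to pH 4 for one compound. Read-outs were CL, Vss, iv t1/2, F, Cmax and AUC.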

[7] = Cmax in rat at 5 mg/kg, po; format: ADME, organism-based; set-up: dose 5 mg/kg, route oral; conditions: in vivo; how it was run: as §2
[8] = AUC in rat at 5 mg/kg, po; format: ADME, organism-based; conditions: in vivo; how it was run: as §2
[9] = Half-life in dog at 0.5 mg/kg, iv; format: ADME, organism-based, Canis lupus familiaris; conditions: in vivo
[10] = Volume of distribution at steady state in mini-pig at 0.5 mg/kg, iv; format: ADME, organism-based, Sus scrofa domesticus; conditions: in vivo, read-out: Vdss
[11] = Half-life in mini-pig at 0.5 mg/kg, iv; format: ADME, organism-based, Sus scrofa domesticus; conditions: in vivo
[12] = Oral bioavailability in mini-pig at 5 mg/kg; format: ADME, organism-based, Sus scrofa domesticus; conditions: in vivo
[13] = Toxicity in female rat assessed as effect on clinical observation at 250 mg/kg/day, po administered once daily via gavage for 14 days; format: organism-based; conditions: in vivo, 336 h
[14] = Toxicity in female rat assessed as effect on uterine weight at 250 mg/kg/day, po administered once daily via gavage for 14 days; format: organism-based; conditions: in vivo, 336 h

CC#C[C@]1(O)CC[C@H]2[C@@H]3CCC4=CC(=O)CC[C@]4(C)[C@H]3[C@@H](c3ccc(N(C)C)cc3)C[C@@]21C
pIC50 [1]: 6.04 | Emax at 20 h [2]: 13.3% | inhibition at 10 µM [3]: 34% | inhibition at 10 µM [4]: 58% | pIC50 [5]: < 5.00 | half-life [6]: 1.8 h | Cmax [7]: 518 ng/mL | AUC [8]: 1020 ng·h/mL | half-life [9]: 16.2 h | Vd [10]: 1.45 L/kg | half-life [11]: 2.71 h | bioavailability [12]: 35.9% | Activity [13]: Non-Toxic | Activity [14]: Non-Toxic
